According to article PMC11601626 (bioRxiv, 2024):
Where a chain is given by its changes, count along the chain named. Names may count otherwise.

Experiments:
HCT116 cells [1] = assay: Colony formation assay under zeocin; assay type: cell-based, human; settings: ∆PHRF1 HCT116 cells, complemented; effect greater with WT than P221L
How it was run: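 Cells were Control+EV, ∆PHRF1+EV, and ∆PHRF1 complemented with 3XFlag-PHRF1 WT or P221L. They were harvested near 70% confluence and seeded at 500 cells/well in biological triplicate, then left to adhere overnight at 37°C. Medium was replaced with zeocin at 0, 0.375, 0.75 and 1.5 µg/mL for 9 days undisturbed. Cells were fixed in 4% formaldehyde and stained with 0.5% crystal violet; growth area was measured per imaged well.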

HCT116 cells [2] = assay: Live-cell imaging growth analysis; assay type: cell-based, human; settings: ∆PHRF1 HCT116 cells, complemented; no zeocin; Incucyte, one week; n = 3
How it was run: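 Control+EV, ∆PHRF1+EV and WT- or P221L-complemented ∆PHRF1 lines were grown in McCoy's 5A with 10% FBS and penicillin/streptomycin at 37°C, 5% CO₂. They were harvested near 70% confluence and seeded at 1,000 cells/well in biological triplicate. Imaging began immediately: every 4 h for one week, 10X objective, four fields per well. Confluence was scored as percentage of area occupied by cells.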

[3] = test system: HeLa cells (control and ∆PHRF1); assay: Zeocin DNA damage recovery assay, γH2A.X intensity/nucleus, HeLa; assay type: cell-based, human; settings: qGAM; 50 μg/mL zeocin 30 minutes, washout 0-26 h; p-value 4.79x10-5 (Wald)
[4] = biological target: unmodified biotinylated nucleosome (EpiCypher) (human) (UniProt P68431); assay: BLI
H3 (1–20)-FAM = assay: Histone peptide fluorescence polarization; assay type: binding; settings: protein 50 to 0.0061 μM, pH 8.0, KD n.d.
GST-PHRF1^RP(P221L) = assay: Histone peptide microarray with GST-PHRF1^RP; assay type: binding, human; settings: over 300 differentially-modified histone peptides
[5] = test system: differentially modified biotinylated nucleosomes; assay: Nucleosome pulldown assay; assay type: binding; settings: 2.5 pmol protein, 12.5 pmol nucleosomes, pH 7.5, 4°C overnight
How it was run: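 Binding buffer: 50 mM Tris-HCl pH 7.5, 150 mM NaCl, 0.5% BSA, 0.1% NP-40, 10% glycerol. GST-PHRF1 RP, PHD or RP(P221L) was mixed with the modified biotinylated nucleosomes. Beads were washed three times in binding buffer, 5 min each at 4°C with rotation, then taken up in SDS loading dye. Immunoblots used anti-GST for PHRF1 and anti-H3 for nucleosome presence.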

[6] = test system: biotinylated unmodified nucleosomes; assay: Biolayer interferometry; assay type: binding; settings: BLI; protein 25 to 1.625 μM; pH 7.0; 37°C; KD n.d.
[7] = test system: differentially modified biotinylated nucleosomes; assay: dCypher nucleosome alphascreen binding assay; settings: GST-PHRF1^RP 3 nM, nucleosomes 10 nM, duplicate

Molecule: 3XFlag-PHRF1^P221L: 3XFlag-tagged PHRF1 P221L mutant expressed by lentivirus in HCT116 ∆PHRF1 cells
- rescue of colony growth at 0.375 μg/mL zeocin, in words (HCT116 cells [1]): partial rescue of growth
- rescue of growth under normal conditions, in words (HCT116 cells [2]): partially rescuing the growth phenotype

Molecule: 3XFlag-PHRF1^WT: N-terminally 3XFlag-tagged PHRF1 expressed by lentivirus in HCT116 ∆PHRF1 cells
- rescue of colony growth at 0.375 μg/mL zeocin, in words (HCT116 cells [1]): partial rescue of growth
- rescue of growth under normal conditions, in words (HCT116 cells [2]): largely rescued the growth defects

Molecule: Cc1c(N)nc([C@H](CC(N)=O)NC[C@H](N)C(N)=O)nc1C(=O)N[C@H](C(=O)N[C@H](C)[C@@H](O)[C@H](C)C(=O)N[C@H](C(=O)NCCC1=N[C@@H](c2nc(C(=O)NCCCCN=C(N)N)cs2)CS1)[C@@H](C)O)[C@@H](O[C@@H]1O[C@@H](CO)[C@@H](O)[C@H](O)[C@@H]1O[C@H]1O[C@H](CO)[C@@H](O)[C@H](OC(N)=O)[C@@H]1O)c1cnc[nH]1 [zeocin, phleomycin D1]
- Parametric Coefficient, γH2A.X intensity/nucleus, ∆PHRF1 vs Control [3]: −345.25

Molecule: GST-PHRF1^RP (RING-PHD region of PHRF1, residues 107-232) (from UniProt Q9P1Y6 107-232) (domain or fragment)
- Kd [4]: 1010 nM

B1: GST-PHRF1^RP(P221L): GST-PHRF1^RP with P221 mutated to leucine (protein)
chain: SCPICLNAFRDQAVGTPENCAHYFCLDCIVEWSKNANSCPVDRTLFKCICIRAQFGGKILRKIPVENTKASEEEEDPTFCEVCGRSDREDRLLLCDGCDAGYHMECLDPPLQEVLVDEWFCPECAA
modifications: left off: GST, end not stated, kept
- binding to H3 1–20(FAM), in words (H3 (1–20)-FAM): little to no observable binding
- binding to histone peptides, in words (GST-PHRF1^RP(P221L)): virtually no binding to any histone peptide on the microarray
- nucleosome interaction of P221L mutant, in words [5]: abolished all nucleosome interaction
- binding to nucleosomes, in words [6]: no detectable binding to nucleosomes

B2: GST-PHRF1^RP: GST-tagged PHRF1 RING-PHD region, residues 107–232 of PHRF1 (protein)
chain: B1 chain with L115P
modifications: left off: GST, end not stated, kept
- nucleosome binding, H3K9me3 versus unmodified, in words [7]: heightened binding
